Laboratory results as given in ChEMBL document CHEMBL1142792, “Structure-activity relationship studies of salubrinal lead to its active biotinylated derivative” (Bioorg Med Chem Lett, 2005).

What follows are compounds tested on PC-12 (assay: Cytoprotective activity on rat tunicamycin treated rat pheochromocytoma cell line PC12 from apoptosis induced by Endoplasmic reticulum stress; NA = Not active upto 100 uM).
Assay type: functional, cell-based; call rule not given here
Summary of the method: (§1)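 PC12 cells exposed to tunicamycin (ER-stress inducer) together with graded compound doses for 37 h; viability read as cellular ATP content. Positive control: zVAD.fmk 100 µM. EC50 taken as concentration giving half-maximal rescue from cell death relative to the Tm-only control.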

| EC50 | Structure (SMILES) |
| --- | --- |
| Not Active | CCCCOc1ccc(/C=C/C(=O)NC(/N=C(\S)Nc2ccccn2)C(Cl)(Cl)Cl)cc1 (stereo unspecified) |
| Not Active | O=C(/C=C/c1ccccc1)NC1CSC(Nc2ccccn2)=N1 (stereo unspecified) |
| Not Active | O=C(NC(NC(=S)Nc1ccccn1)C(Cl)(Cl)Cl)c1ccccc1 (stereo unspecified) |

Further lines, the compound ahead of its results:

| Structure (SMILES) | EC50 |
| --- | --- |
| CC(C)=CC(=O)NC(/N=C(\S)Nc1ccccn1)C(Cl)(Cl)Cl (stereo unspecified) | Not Active |
| O=C(/C=C/c1ccccc1)NC(NC(=S)Nc1cnc2ccccc2c1)C(Cl)(Cl)Cl (stereo unspecified) | Not Active |
| CCOC(=O)C(/N=C(\S)Nc1ccccn1)NC(=O)/C=C/c1ccccc1 (stereo unspecified) | Not Active |
| O=C(/C=C/c1ccccc1)NC(CO)/N=C(\S)Nc1ccccn1 (stereo unspecified) | Not Active |

These compounds were tested on PC-12 (assay: Cytoprotective activity on rat tunicamycin treated rat pheochromocytoma cell line PC12 from apoptosis induced by Endoplasmic reticulum stress; TX=Toxic).
Assay type: functional, cell-based
Summary of the method: as §1

| Structure (SMILES) | EC50 |
| --- | --- |
| O=C(/C=C/c1ccccc1)NC(/N=C(\S)Nc1ccccn1)C(F)(F)F (stereo unspecified) | Toxic |
| O=C(/C=C/c1ccccc1)NCCNC(=S)Nc1ccccn1 | Toxic |
| O=C(/C=C/c1ccccc1)NNC(=S)Nc1ccccn1 | Toxic |

These compounds were tested on PC-12 (assay: Cytoprotective activity on rat tunicamycin treated rat pheochromocytoma cell line PC12 from apoptosis induced by Endoplasmic reticulum stress).
Assay type: functional, cell-based
Summary of the method: as §1

| EC50 [µM] | Structure (SMILES) |
| --- | --- |
| 40 | O=C(/C=C/c1ccccc1)NC(NC(=S)Nc1ccccn1)C(Cl)(Cl)Cl (stereo unspecified) |
| 28 | O=C(/C=C/c1ccc([N+](=O)[O-])cc1)NC(/N=C(\S)Nc1ccccn1)C(Cl)(Cl)Cl (stereo unspecified) |
| 51 | O=C(/C=C/c1ccccc1)NC(NC(=S)Nc1ccccn1)C(Br)(Br)Br (stereo unspecified) |
| 29 | O=C(/C=C/C1CCCCC1)NC(NC(=S)Nc1ccccn1)C(Cl)(Cl)Cl (stereo unspecified) |
| 72 | O=C(/C=C/c1ccc(F)cc1F)NC(/N=C(\S)Nc1ccccn1)C(Cl)(Cl)Cl (stereo unspecified) |
| > 100 | O=C(/C=C/c1ccccc1)NC(NC(=S)NC(=O)c1ccccc1)C(Cl)(Cl)Cl (stereo unspecified) |
| 75 | O=C(/C=C/c1ccccc1)NC(NC(=S)Nc1ccccn1)C(Cl)Cl (stereo unspecified) |

The next lines start with the compound.

| Structure (SMILES) | EC50 [µM] |
| --- | --- |
| O=C(/C=C/c1ccccc1)NC(NC(=S)Nc1cccc2cccnc12)C(Cl)(Cl)Cl (stereo unspecified) [SALUBRINAL] | 15 |
| O=C(/C=C/c1ccccc1C(F)(F)F)NC(/N=C(\S)Nc1ccccn1)C(Cl)(Cl)Cl (stereo unspecified) | 38 |
| O=C(/C=C/c1cccnc1)NC(NC(=S)Nc1ccccn1)C(Cl)(Cl)Cl (stereo unspecified) | 30 |
| O=C(/C=C/c1ccccc1Cl)NC(NC(=S)Nc1ccccn1)C(Cl)(Cl)Cl (stereo unspecified) | 40 |
| O=C(CCc1ccccc1)NC(NC(=S)Nc1ccccn1)C(Cl)(Cl)Cl (stereo unspecified) | 33 |
| O=C(/C=C/c1ccc(Br)cc1)NC(NC(=S)Nc1ccccn1)C(Cl)(Cl)Cl (stereo unspecified) | 50 |
| Nc1ccc(/C=C/C(=O)NC(/N=C(\S)Nc2ccccn2)C(Cl)(Cl)Cl)cc1 (stereo unspecified) | 56 |
| CCCC/N=C(\S)NC(NC(=O)/C=C/c1ccccc1)C(Cl)(Cl)Cl (stereo unspecified) | 24 |
| O=C(/C=C/c1cccs1)NC(NC(=S)Nc1ccccn1)C(Cl)(Cl)Cl (stereo unspecified) | 41 |
